From PubChem BioAssay AID624314 (The Scripps Research Institute Molecular Screening Center, 2012)
Calls of active or inactive are those of the source.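 Rule for the calls: active = relative activity ratio above 1.25 at every tested dose; inactive = the rest.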

System: HEK293 3B-HSD promoter CAT reporter, ELISA absorbance
Experiment: 3B-HSD promoter reporter expression modulators, late-stage follow-up, counter-screen for DAX1 (NR0B1) inhibitor project, cell-based, absorbance (AID 624314)
Conditions: at 100 µM (top of the series)
Procedure, shortened: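 Schedule: compound exposure 16 h at 37 °C; Assay system: HEK293 cells transfected with full-length DAX-1, SF-1, HSD3B2-promoter CAT reporter; Replicates: triplicate testing per concentration; Dosing: three-point twofold dilution series, nominal top 100 µM; Measured by: CAT EIA absorbance; Evaluation: CAT signal relative to DMSO-treated wells.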

SMILES | relative activity ratio
Cn1c(=O)n(C)c2cc(C(=O)Nc3ccc4c(c3)OCO4)ccc21 | 0.34 (inactive)
Cn1c(=O)n(C)c2cc(C(=O)Nc3ccc4c(c3)OCCO4)ccc21 | 0.26 (inactive)
